Here are results for 16 compounds from PubChem BioAssay.

Active and inactive are the calls of the source. Rule as the data show it, unless noted: active = inhibition above about 30%; inactive = the rest.

Experiment [1] can be described thus: Her2 expression decrease, cell viability multiplex – SKBR3 breast tumor cells, AlphaScreen, ATP viability, primary screen (AID 461;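 active = Her2 level under about 52% in both replicate screens, with viability over 70% of control, limit read from the data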;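 as to Her2 level: lower value means less Her2 protein in the cells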;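 as to viability: percent of carrier control wells set as 100% viability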). Particulars: SKBR3 Her2 protein level, 18-24 h, measured here: SKBR3 viability, ATP luminescence, at 10 µM. (In Alpha technology, singlet oxygen from a donor bead excites a nearby acceptor bead.)
For experiment [2], the target named is Receptor tyrosine-protein kinase erbB-2 (Homo sapiens) (UniProt P04626). Described as above. To be noted: 18-24 h, at 10 µM, stronger effect = lower value.
Receptor tyrosine-protein kinase erbB-2 (Homo sapiens), sequence (P04626 whole entry, looked up): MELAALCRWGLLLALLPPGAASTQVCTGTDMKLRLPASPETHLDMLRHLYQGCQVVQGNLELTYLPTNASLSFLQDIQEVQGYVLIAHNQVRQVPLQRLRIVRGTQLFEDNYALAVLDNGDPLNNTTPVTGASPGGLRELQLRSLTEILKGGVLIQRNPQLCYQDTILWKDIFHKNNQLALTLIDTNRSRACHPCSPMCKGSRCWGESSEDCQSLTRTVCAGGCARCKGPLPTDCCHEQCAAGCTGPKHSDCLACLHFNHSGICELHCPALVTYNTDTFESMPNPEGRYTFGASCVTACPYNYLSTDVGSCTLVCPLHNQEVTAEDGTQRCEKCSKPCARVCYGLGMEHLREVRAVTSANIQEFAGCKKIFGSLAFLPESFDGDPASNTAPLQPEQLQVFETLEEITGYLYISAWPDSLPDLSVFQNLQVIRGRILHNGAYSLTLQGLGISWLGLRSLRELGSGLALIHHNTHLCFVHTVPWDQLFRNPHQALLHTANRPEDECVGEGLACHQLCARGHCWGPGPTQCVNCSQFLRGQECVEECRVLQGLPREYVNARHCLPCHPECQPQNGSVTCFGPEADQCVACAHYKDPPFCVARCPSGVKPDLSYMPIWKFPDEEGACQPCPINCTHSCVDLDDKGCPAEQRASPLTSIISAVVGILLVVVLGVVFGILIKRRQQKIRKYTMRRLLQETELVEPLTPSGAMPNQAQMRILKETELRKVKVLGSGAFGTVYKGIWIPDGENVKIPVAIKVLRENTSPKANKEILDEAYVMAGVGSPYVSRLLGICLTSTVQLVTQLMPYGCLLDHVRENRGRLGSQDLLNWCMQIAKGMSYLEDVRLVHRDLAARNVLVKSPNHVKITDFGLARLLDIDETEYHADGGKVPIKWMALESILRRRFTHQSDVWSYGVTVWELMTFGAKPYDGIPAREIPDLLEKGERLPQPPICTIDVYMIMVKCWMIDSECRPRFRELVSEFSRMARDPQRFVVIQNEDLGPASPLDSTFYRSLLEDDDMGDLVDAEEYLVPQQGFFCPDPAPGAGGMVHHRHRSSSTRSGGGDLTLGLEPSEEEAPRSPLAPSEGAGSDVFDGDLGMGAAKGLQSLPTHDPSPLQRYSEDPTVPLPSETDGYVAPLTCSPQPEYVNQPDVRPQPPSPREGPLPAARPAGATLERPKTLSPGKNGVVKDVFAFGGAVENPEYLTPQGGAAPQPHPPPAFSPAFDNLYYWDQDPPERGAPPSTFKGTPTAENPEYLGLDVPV
Experiment [3] can be described thus: reduced viability of SK-BR-3 breast cancer cells – cell-based, 24 h, human, pilot screen (AID 572;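 active = viability at or below 10% of carrier control in both of two separate runs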;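 also: compound exposure lasted between 18 and 24 h rather than exactly 24 h; 100% = carrier-treated control wells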). To be noted: SK-BR-3 viability, CellTiter-Glo luminescence, at 10 µM, stronger effect = lower value.
Experiment [4] in a line: HUVEC growth inhibition – cell-based, human, primary screen (AID 575;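 active = viability at or below 30% in both replicate assays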;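 also: 100% = median of untreated cell wells with 0.1% DMSO on each plate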). To be noted: HUVEC proliferation, CellTiter-Glo luminescence, 72 h; at 10 µM; stronger effect = lower value. In short, it runs like this:
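Test system: HUVEC primary cells. Quantity: 1250 endothelial cells in each well. Dosing: single-point 10 µM, DMSO 0.1% final. Incubation: 72 h treatment at 37 °C. Measured by: CTG luminescence. Control set: DMSO cell controls and MePR drug controls. Plate: collagen-coated 384-well format.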
(Cellular ATP, detected with luciferase, serves as a proxy for viable cell number.)

Experiment [5] is described as follows: H69AR cell proliferation blockers – human, duplicate replicates, primary screen (AID 580;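 active = viability at or under a set limit in both replicates, limit being median viability minus 3 SD, cut at about 48% in these data, passing the limit was not always enough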;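 also: 100% = mean luminescence of untreated wells and 0% = no signal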). Particulars: H69AR lung tumor cells viability, ATP luminescence, 72 h; at 10 µM; stronger effect = lower value.
Experiment [6] is described as follows: MRP1 drug-resistance reversers in H69AR cells – cell-based, doxorubicin co-treatment, pilot screen (AID 601;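 active = viability loss from added drug above about 55%, and viability with drug at most 40%, in both replicates, limit read from the data, passing the limit was not always enough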). Particulars: CellTiter-Glo, 72 h, at 10 µM; for differential viability (reversal): stronger effect = higher value.
The nature of experiment [7]: yeast transport mutant growth inhibition pilot in 384-well plates, post-Golgi transport modulator project (AID 636; in the data active = inhibition above about 31%). To be noted: absorbance 615 nm, about 18 h, stronger effect = higher value.
Experiment [8] can be described thus: growth suppression of yeast trafficking mutant, preliminary HTS, modulators of trafficking downstream of Golgi apparatus project, 1536-format plate, OD 615 nm (AID 637). Particulars: yeast transport mutant growth, absorbance 615 nm, 18 h; stronger effect = higher value.
[9] abbreviates: H69AR cells + 2 uM doxorubicin, measured here: viability with 2 uM doxorubicin, stronger effect = lower value.
Setting [10] is: H69AR cells, compound alone cytotoxicity.

Broadly, the viability is a read-out of living cells in per cent, often relative to untreated cells. The inhibition is the drop in the measured response relative to a control, in per cent. In the case of `CCOc1cc(C(=O)NCC2CCCO2)cc(OCC)c1OCC` (stereo not given), the viability in experiment [1] was 100%; in experiment [3] it was 100% (inactive); in experiment [4], 119% (inactive); in experiment [5], 102% (inactive); in experiment [6] (setting [9]), 92.2%; in experiment [6] (setting [10]) it was 102%. The Her2 level in experiment [2] is 110% (inactive). Besides, in experiment [6] (H69AR cells + 2 uM doxorubicin), the differential viability (reversal) is 10% (inactive). Also, the inhibition is -4.86% (inactive) in experiment [7] and -5.33% (inactive) in experiment [8].
As to `CCOc1cccc(/C(O)=C2/C(=O)C(=O)N(CCN3CCOCC3)C2c2cccnc2)c1` (stereo not given), the viability in experiment [1] is 98.5%; in experiment [3] it was 98.5% (inactive); in experiment [4], 87.3% (inactive); in experiment [5], 103% (inactive); in experiment [6] (setting [9]) it was 98.2%; in experiment [6] (setting [10]), 103%. Moreover, the Her2 level in experiment [2] is 99.5% (inactive). Further, in experiment [6] (H69AR cells + 2 uM doxorubicin), the differential viability (reversal) was 5.18% (inactive). For the same compound, the inhibition was -3.68% (inactive) in experiment [7] and -3.17% (inactive) in experiment [8].
Turning to `CCCn1c(SCC(=O)NCCc2ccccc2)nnc1-c1ccccn1`, the viability was 97.5% in experiment [1]; 97.5% (inactive) in experiment [3]; 108% (inactive) in experiment [4]; 93.9% (inactive) in experiment [5]; 105% in experiment [6] (setting [9]); 93.9% in experiment [6] (setting [10]). For the same compound, the Her2 level in experiment [2] was 100% (inactive). In experiment [6] (H69AR cells + 2 uM doxorubicin), the differential viability (reversal) is -11.1% (inactive). Besides, the values for the inhibition in experiment [7] and in experiment [8] were -2.8% (inactive) and -5.16% (inactive), respectively.
`CC1CCN(Cc2ccc(-c3nn[nH]n3)cc2)CC1`: the viability in experiment [1] was 116%; in experiment [3], 116% (inactive); in experiment [4], 99.6% (inactive); in experiment [5], 95% (inactive); in experiment [6] (setting [9]), 94.7%; in experiment [6] (setting [10]), 95%. Moreover, the Her2 level in experiment [2] is 86.5% (inactive). Moreover, in experiment [6] (H69AR cells + 2 uM doxorubicin), the differential viability (reversal) is 0.33% (inactive). Moreover, the values for the inhibition in experiment [7] and in experiment [8] were 1.04% (inactive) and 30% (active), respectively.
For the compound `COc1ccc(N2CC(C(=O)Nc3ccc(F)cc3F)CC2=O)cc1` (stereo not given), the viability is 102% in experiment [1]; 102% (inactive) in experiment [3]; 108% (inactive) in experiment [4]; 96.6% (inactive) in experiment [5]; 91.4% in experiment [6] (setting [9]); 96.6% in experiment [6] (setting [10]). Also, the Her2 level in experiment [2] is 93.5% (inactive). In addition, in experiment [6] (H69AR cells + 2 uM doxorubicin), the differential viability (reversal) was 5.19% (inactive). The inhibition in experiment [7] is -3.47% (inactive); in experiment [8], 1.13% (inactive).
For `CCc1cc2ccc(C)cc2nc1SCC(=O)N1CCN(C(=O)c2ccco2)CC1`, the viability in experiment [1] is 112%; in experiment [3] it was 112% (inactive); in experiment [4], 70.1% (inactive); in experiment [5], 64.5% (inactive); in experiment [6] (setting [9]), 70%; in experiment [6] (setting [10]), 64.5%. Moreover, the Her2 level in experiment [2] is 82% (inactive). Moreover, the differential viability (reversal) in experiment [6] (H69AR cells + 2 uM doxorubicin) is -5.54% (inactive). In addition, the inhibition in experiment [7] is -3.82% (inactive); in experiment [8], -0.18% (inactive).
With `CC(C)CNS(=O)(=O)c1ccc(OCC(=O)Nc2ccc3c(c2)OCO3)c(Cl)c1`, the viability in experiment [1] is 89.5%; in experiment [3] it was 89.5% (inactive); in experiment [4], 58.6% (inactive); in experiment [5], 66.7% (inactive); in experiment [6] (setting [9]), 69%; in experiment [6] (setting [10]) it was 66.7%. Besides, the Her2 level in experiment [2] is 66% (inactive). Further, in experiment [6] (H69AR cells + 2 uM doxorubicin), the differential viability (reversal) was -2.31% (inactive). The inhibition in experiment [7] is -5.39% (inactive); in experiment [8], -0.67% (inactive).
In the case of `COCCn1c(C)cc(C(=O)COC(=O)CCN2C(=O)c3ccccc3C2=O)c1C`, the viability in experiment [1] is 94.5%; in experiment [3], 94.5% (inactive); in experiment [4], 97.9% (inactive); in experiment [5], 96.6% (inactive); in experiment [6] (setting [9]) it was 91.1%; in experiment [6] (setting [10]) it was 96.6%. In addition, the Her2 level in experiment [2] was 98.5% (inactive). The differential viability (reversal) in experiment [6] (H69AR cells + 2 uM doxorubicin) was 5.55% (inactive). Moreover, the inhibition in experiment [7] is -5.33% (inactive); in experiment [8] it was 0.65% (inactive).
Consider `CCN(C(=O)c1cn(C)c(=O)c2cc(OC)c(OC)cc12)c1ccccc1C`, for which the viability in experiment [1] is 108%; in experiment [3] it was 108% (inactive); in experiment [4], 106% (inactive); in experiment [5], 98.2% (inactive); in experiment [6] (setting [9]), 91%; in experiment [6] (setting [10]) it was 98.2%. Moreover, the Her2 level in experiment [2] is 75% (inactive). Besides, the differential viability (reversal) in experiment [6] (H69AR cells + 2 uM doxorubicin) was 7.24% (inactive). For the same compound, the inhibition is -0.54% (inactive) in experiment [7] and -1.43% (inactive) in experiment [8].
As for `CCN(CC)CCN1C(=O)Cn2c(C)c(C)c3cccc1c32`, the viability is 108% in experiment [1]; 108% (inactive) in experiment [3]; 95.7% (inactive) in experiment [4]; 84.6% (inactive) in experiment [5]; 86.5% in experiment [6] (setting [9]); 84.6% in experiment [6] (setting [10]). Also, the Her2 level in experiment [2] was 92.5% (inactive). Moreover, the differential viability (reversal) in experiment [6] (H69AR cells + 2 uM doxorubicin) was -1.94% (inactive). The inhibition was -7.47% (inactive) in experiment [7] and -1.75% (inactive) in experiment [8].
`O=C(CN1CCN(c2ncccn2)CC1)Nc1ccccc1-n1cccc1`: the viability is 102% in experiment [1]; 102% (inactive) in experiment [3]; 81.4% (inactive) in experiment [4]; 92.9% (inactive) in experiment [5]; 90.5% in experiment [6] (setting [9]); 92.9% in experiment [6] (setting [10]). Further, the Her2 level in experiment [2] was 79% (inactive). Further, the differential viability (reversal) in experiment [6] (H69AR cells + 2 uM doxorubicin) was 2.44% (inactive). Also, the inhibition in experiment [7] was -1.43% (inactive); in experiment [8] it was -6.83% (inactive).
Consider `O=C(CCS(=O)(=O)c1cccc2nsnc12)N1CCN(Cc2ccc3c(c2)OCO3)CC1`, for which the viability in experiment [1] is 90.5%; in experiment [3] it was 90.5% (inactive); in experiment [4] it was 92.7% (inactive); in experiment [5] it was 94.4% (inactive); in experiment [6] (setting [9]), 104%; in experiment [6] (setting [10]) it was 94.4%. Besides, in experiment [2], the Her2 level was 99% (inactive). For the same compound, in experiment [6] (H69AR cells + 2 uM doxorubicin), the differential viability (reversal) is -9.25% (inactive). The inhibition was -6.71% (inactive) in experiment [7] and -5.87% (inactive) in experiment [8].
On to `CCOC(=O)C1=C(C)Nc2nnnn2C1c1c[nH]c2ccccc12` (stereo not given), for which the viability in experiment [1] was 110%; in experiment [3], 110% (inactive); in experiment [4] it was 77.3% (inactive); in experiment [5], 104% (inactive); in experiment [6] (setting [9]), 95.8%; in experiment [6] (setting [10]) it was 104%. Besides, in experiment [2], the Her2 level is 94% (inactive). In addition, the differential viability (reversal) in experiment [6] (H69AR cells + 2 uM doxorubicin) was 7.95% (inactive). The inhibition was -2.93% (inactive) in experiment [7] and 15.6% (inactive) in experiment [8].
With `CC(C)CNC(=O)C1CC(=O)OC12CCCCC2` (stereo not given), the viability in experiment [1] is 100%; in experiment [3], 100% (inactive); in experiment [4], 112% (inactive); in experiment [5] it was 113% (inactive); in experiment [6] (setting [9]), 90.5%; in experiment [6] (setting [10]), 113%. Further, the Her2 level in experiment [2] is 95% (inactive). Further, in experiment [6] (H69AR cells + 2 uM doxorubicin), the differential viability (reversal) was 22.3% (inactive). In addition, the inhibition in experiment [7] was -8.11% (inactive); in experiment [8], 4.92% (inactive).
With `CCOC(=O)CSc1nnc(CCc2nc3ccccc3[nH]2)n1C`, the viability was 118% in experiment [1]; 118% (inactive) in experiment [3]; 87.5% (inactive) in experiment [4]; 102% (inactive) in experiment [5]; 101% in experiment [6] (setting [9]); 102% in experiment [6] (setting [10]). In addition, the Her2 level in experiment [2] was 112% (inactive). In addition, in experiment [6] (H69AR cells + 2 uM doxorubicin), the differential viability (reversal) was 1.34% (inactive). The results for the inhibition in experiment [7] and in experiment [8] were -4.93% (inactive) and -7.78% (inactive), respectively.
As for `CCOc1nc(-c2ccccc2)ccc1-c1noc(-c2cccnc2)n1`, the viability in experiment [1] was 76.5%; in experiment [3] it was 76.5% (inactive); in experiment [4], 124% (inactive); in experiment [5] it was 91.2% (inactive); in experiment [6] (setting [9]), 86.4%; in experiment [6] (setting [10]), 91.2%. Besides, the Her2 level in experiment [2] was 90% (inactive). In addition, the differential viability (reversal) in experiment [6] (H69AR cells + 2 uM doxorubicin) was 4.83% (inactive). Also, the results for the inhibition in experiment [7] and in experiment [8] were -0.26% (inactive) and 0.33% (inactive), respectively.
